System: MS2 coat protein
Test: apparent Kd, MS2 coat protein; higher = weaker binding; RNA-MaP array; FMN 200 µM where present
How it was run: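 Designs on Illumina sequencing-chip clusters, transcribed by stalled E. coli RNA polymerase, were exposed to SNAP-549-labelled MS2 coat protein in doubling steps from 0.7 or 1.5 nM up to 3 µM, without and then with constant ligand. The buffer held 100 mM Tris-HCl pH 7.5, 80 mM KCl, 4 mM MgCl2, BSA, DTT, yeast tRNA and Tween-20. Apparent Kd values are medians of filtered per-cluster binding-curve fits to green signal normalised to red-channel RNA signal and control-cluster median Fmax.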

[1] = designed as: ON switch for flavin mononucleotide, no ligand
[2] = ligand present: flavin mononucleotide, designed as: ON switch for flavin mononucleotide
[3] = designed as: OFF switch for flavin mononucleotide, no ligand
[4] = ligand present: flavin mononucleotide, designed as: OFF switch for flavin mononucleotide

| Sequence | apparent Kd [1] | apparent Kd [2] | apparent Kd [3] | apparent Kd [4] |
| --- | --- | --- | --- | --- |
| UUCAAAUUCGUAGGAUAUGUAUAUAAUUUCUACAUGAGGAUCACCCAUGUUACCAUUUUUUAGUGACAGAAGGACGUAAUCUAA | 211 nM | 47.6 nM | – | – |
| UUGGACGUCGUAGGAUAUGUAGGAUAUUCAUACAUGAGGAUCACCCAUGUUGACAUGGAAGAAGGACAGAAGGACGAUGUCCAU | 8.63 nM | 4.56 nM | – | – |
| GGACAUUUACAGAAGGGCAAAUUUUUUAUUGAAUAUUUAGUUCUGUUUUGCAGGAUAUGUUUUACAUGAGGAUCACCCAUGUCC | 79.9 nM | 30.6 nM | – | – |
| UUUUAUAGAACAGGAUAUGUGGGCGGGUCCGACGGGAUCCACCACAUGAGGAUCACCCAUGUGACACAGAAGGGUUCCAGAAAC | 474 nM | 24.2 nM | – | – |
| AAAUGCCUGUCGAUGCUCGACAUGAGGAUCACCCAUGUAUAGCAGGAUAUGCAGAACUGACUCGUGCAGAAGGGCUAUACCUAC | – | – | 17.8 nM | 37.4 nM |
| UUUAUAUAGUAAGGAUAUGUAUUAUUUUUGUCAACAGAAGGUACUGACAUGAGGAUCACCCAUGUUUUAGUGUGGGCAUGUAGU | – | – | 219 nM | 283 nM |
| GUUCUGCUAGGAUAUGCAUCAACGGGAUAGCCUACGCGGAAACAUGAGGAUCACCCAUGUAGAAGGAGCUGAAC | – | – | 30.3 nM | 30.6 nM |
| CGGUUGCGCUCCUAUGGUUUGAACAUGAGGAUCACCCAUGUACAGGAUAUAGUAAGAACGCCUUACUAGAAGGGUACGUUCUCG | – | – | 18.9 nM | 22 nM |
| CAUACACAUGAGGAUCACCCAUGUGAGGAUAUGCGUACGUUGUCCGUAGGCGACGUGCGCAGAAGGCGCGUGAG | – | – | 60.1 nM | 67.6 nM |
| UGUUACUAGUAAGGAUAUACUUGCAAUAAGCUUGUAGAAGGUACAGUCUUUUGUAUAACAUGUUUACAUGAGGAUCACCCAUGU | 10.6 nM | 9.66 nM | – | – |
| AGUGUUGGAGGAUAUACAUGAGGAUCACCCAUGUACAUCACACAGUAUAUCAAACCAUGUAGAAGGCCAAUACA | – | – | 18.2 nM | 36.4 nM |
| GCACUGGAUGUAGGAUAUCAGGACGAUAAGUCCUGAGAAGGACAUGAGGAUCACCCAUGUAAAACCUCCCAGUGCUAUAAUAUA | – | – | 17.1 nM | 19.7 nM |
| UUUAUAAAUUAGAAGGCGAGAUAAAAUACAAUAGACAUGAGGAUCACCCAUGUGUACCCAUGUUUUGAGGAUAUAGUCAUAUAU | 804 nM | 536 nM | – | – |
| AGGAAGUUAGGAUAUGCUGCUCGUCACUUGCGUGAUGAGUAGCAGAAGGGACAUGAGGAUCACCCAUGUAAAAA | – | – | 44.2 nM | 22.7 nM |
| AAUUAUAUACAGAAGGAGUUAUAUUAAGUAUUACUAGGAUAUGUUCACAUGAGGAUCACCCAUGUCAUAUUGGGAUUUAUUUUU | – | – | 17 nM | 21.6 nM |
| GUCAGCAAAUAAGGAUAUACAUCACUGCUUCGGCAGUGUAUUAAGAUCACAUGAGGAUCACCCAUGUAGAAGGUAUAAGCUGAU | – | – | 8.12 nM | 29.4 nM |
| ACUGGUCGAGGAUAUACAUGAGGAUCACCCAUGUGAUUAGCAGUCCUCGGACUGCAAUGUAGAAGGCGACCAGU | – | – | 370 nM | 842 nM |
| CAUAUGUCAGGAUAUUAUCUCAAGGUAUUCGUUACUAACGAUAAGAAGGGACAUGAGGAUCACCCAUGUGCCGC | – | – | 18.4 nM | 24.2 nM |
| GCUUCACAUGAGGAUCACCCAUGUUUUCGGAGUCGAGGAUAUGGUCACUGUAAACAGUGGCCAGAAGGCGAGGAGC | 18.2 nM | 16.7 nM | – | – |
| GUAGGGUCAGGAUAUACGGGCGGAGGGAUGUAUUGUAGUUGGUAGAAGGGACAUGAGGAUCACCCAUGUAAGAA | – | – | 29.7 nM | 26.2 nM |
| AUCCGGCGUGUAGGAUAUGGAAAAGAUUAGGAUCCAGAAGGACAUGAGGAUCACCCAUGUACAUGUAAACAGUCAUCACCGGAA | – | – | 34.1 nM | 49.6 nM |
| UAAAUUUACAAGAAGGCUAACAUGAGGAUCACCCAUGUUGUACAUGGAUAUAGAGGAUAUUGCUAAUAAUUAUUUAUCAUAAUU | – | – | 24.2 nM | 19.5 nM |
| AAUAUGUCAUCAGGAUAUCGAGACCGGCGAGUACGAGAAGGGAUGACAUGAGGAUCACCCAUGUGAGACGCGUGAUUUGCAGGU | – | – | 105 nM | 304 nM |
| UUACUAUCACAGAAGGCUGGAUAGUAUAUAGACGGAGGAUAUGUGACAUGAGGAUCACCCAUGUUUCACCGACAUGAGGAUCAA | – | – | 22.5 nM | 54.1 nM |
| UGUCUGAGCAGAGGAUAUUACAUGAGGAUCACCCAUGUAUGAACCAAUAGCUGGAAACAGCAAUGUAAGAAGGCUGCUCCGACA | – | – | 12.6 nM | 199 nM |
| AUGGAUACCACAGGAUAUACCUGGAAUAUCCAGGUAGAAGGGUGGUCCAUCCUAUGUAAAUACAUGAGGAUCACCCAUGUGUCC | 256 nM | 244 nM | – | – |
| CAGCUGAAAGUCAGGAUAUCUAGAGCUGCGGCUCUAGAGAAGGGACAUGAGGAUCACCCAUGUGAUCACAGCUG | – | – | 1440 nM | 150 nM |
| AGUUGGCGAGGAUAUACAUGAGGAUCACCCAUGUGGUCCUGCGAUGGUGUCGCCCUUUGUAGAAGGCGCGGGUC | – | – | 35 nM | 28.1 nM |

| Sequence | apparent Kd [1] | apparent Kd [2] | apparent Kd [3] | apparent Kd [4] |
| --- | --- | --- | --- | --- |
| AGAAUUGGUAGAUAAAAGGUCACACAGGAUAUACUCCCAACAUGAGGAUCACCCAUGUACUGGCGGUAGAAGGGUGGGAUCCUC | 33.6 nM | 8.52 nM | – | – |
| ACACAUGAGGAUCACCCAUGUAGCUGGCGUCUGCGCCAGCCACAGGAUAUACGGCAAAACAAACCGUAGAAGGGUGAUAAACAC | 80.1 nM | 31.8 nM | – | – |
| GUGGUCAGACAUGAGGAUCACCCAUGUGGAAUAAAUAACACACAGGAUAUGUAAUAUAAAAUAUAACAGAAGGGUGGAUUGGUG | 352 nM | 181 nM | – | – |
| GAGCCUAAUGAGAAGGUGUGUAUAAAUUAUAUACAAGGAUAUCGGUCGAGCGUGUUGACAUGAGGAUCACCCAUGUUGAGGCUU | 7.86 nM | 5.29 nM | – | – |
| UCAUUGAUUGUGAGGAUAUCGAUGUGAUGGAUUGUCGAGAAGGCACAUGAGGAUCACCCAUGUGGGUGUGGGCU | – | – | 864 nM | 454 nM |
| GGACAUGAGGAUCACCCAUGUCGAACAUGAGGAUCACCCAUGUAGGAUAUGCUACUCAAAGAGUAGCAGAAGGACAUGUGCCUU | – | – | 53.7 nM | 51.2 nM |
| UUAUGAGCGAUAGGAUAUACUGAGAUUGAAUGGGUAGAAGGAUCGAUCGUGUGGAAGACAUGAGGAUCACCCAUGUUACGGGCC | 56 nM | 166 nM | – | – |
| CGAUAAUAUAGUUAUCCGUAACGGACAUGAGGAUCACCCAUGUAGGAUAUGUUACUCAACGAGUAACAGAAGGACAUGAGUCUU | – | – | 14.8 nM | 109 nM |
| CGAACCAUGUAGAAGGCUGUCUUAAAAUAGGACAGAGGAUAUACAUGAGGAUCACCCAUGUACUCCUUUAAAAGGUUCGAAAUA | – | – | – | 7.03 nM |
| CGCGGUACUUAGGUACCACACAUGAGGAUCACCCAUGUAUCACAGGAUAUGCAUGAUAUAUUCAGGCAGAAGGGUGAUCUUACC | 37.8 nM | 99.4 nM | – | – |
| UAUAUAUAGGCAGGAUAUACAUGUAUAUAUAAUAUAUUAUAUAAUAUUACAUGAGGAUCACCCAUGUAGAAGGGCCAUAAUAUA | – | – | 48.3 nM | 66.9 nM |
| ACAUGAGGAUCACCCAUGUUGACAUAGGAUAUACAACAUUAGUUUCAUUCAUGUAAACUUUGAUAGUAGAAGGAUGGUACAUGA | – | – | 13.2 nM | 13 nM |
| UUAUUUAUACAAGGAUAUCAAUUAUAUACAAAUCCAACAUGAGGAUCACCCAUGUUUUAUUUUUUUGAGAAGGUGUAUUGUCAG | 32.8 nM | 32 nM | – | – |
| AUAUAUAUAUCAGGAUAUGGACAGGCCUGUUCGUAUUGAGACAGUAACAUGAGGAUCACCCAUGUCCAGAAGGGAUAUAUAUAU | – | – | 93.2 nM | 55.1 nM |
| GCAUGUUAUGUCAGGAUAUACCUAUGGAUACAUAGGUAGAAGGGACAUGAGGAUCACCCAUGUCCUAAUCAUGC | – | – | 13.4 nM | 16.7 nM |
| CGGGCGAGAGGAUAUACAUGAGGAUCACCCAUGUGUUUCCAGGCGGUAGCUGUCACGUGUAGAAGGUUUUCCGG | – | – | 18.4 nM | 17.7 nM |
| GCACUGGAUGUAGGAUAUCAGGACGAUAAGUCCUGAGAAGGACAUGAGGAUCACCCAUGUAAAAACUUCCCAGUGCAUAAUAUA | – | – | 15.4 nM | 18 nM |
| UUGGACGUCGUAGGAUAUAUAGGAUAUUCCUACAUGAGGAUCACCCAUGUUGACAUGGAAGAAGGACAGAAGGACGAUGUCCAU | 27.1 nM | 9.75 nM | – | – |
| UGCAUGGUAGGAUAUACGGAACAUUAGGGUUUGUUAUGUAGACAUGAGGAUCACCCAUGUAGAAGGGCCGUGCU | – | – | 37.9 nM | 60.8 nM |
| AUCGUGUUAGGAUAUACACGUCGCUGGGUAGCUAGCGAUGGGUAGAAGGAACAUGAGGAUCACCCAUGUUCGGG | – | – | 178 nM | 188 nM |
| UUAUGUUUUGUAGGAUAUCAUUAGUUAUGUAUUAUAAUUGAAAUUUUGUUAUGAGAAGGACAUUUACAUGAGGAUCACCCAUGU | – | – | 13.9 nM | 9.9 nM |
| GGAUAGGACAGAGGAUAUAAGUGCUAGAGAUACUAGCAAAAUUUCCUCACAUGAGGAUCACCCAUGUAGAAGGCUGUCCUAUCG | – | – | 5.71 nM | 11.3 nM |
| CGAGUUUUUGAGAAGGCAUAUUAUAAUAUUCCACAUGUUUACAUGAGGAUCACCCAUGUUUACUAUGAGGAUAUCAGAAUGUCG | – | – | 4.72 nM | 4.54 nM |
| GUAUAUAUUACAUGAGGAUCACCCAUGUCAGAACGGGUAAUCAGAAGGUACUAUUAGAGAAAGAGUAAGGAUAUGAUUAUAUAC | 329 nM | 33.9 nM | – | – |
| AAUAUGUUGCAGAAGGUUAUUUUUAUAACGAUCCAUUUGACAUGAGGAUCACCCAUGUAAUUGAUGAAGGAUAUGCAAUAUAUU | – | – | 6.42 nM | 7.18 nM |
| AAAUCCGCUGAGGAUAUUAUGAGUGAGAGCUCAUGAGAAGGCGGUACAUGAGGAUCACCCAUGUCUAUGGGCAA | – | – | 419 nM | 292 nM |
| UCUCGUUUCGCAGGAUAUGCUGGUCGGUAAUAUACCGGCCACAUGAGGAUCACCCAUGUGCCACAGCAGAAGGGUGACACUAGA | 634 nM | 65.7 nM | – | – |

Reference: the EternaBench riboswitch data
